Active and inactive are the calls of the source.
Assays:
[1] = Cytotoxicity against human Jurkat/A4 cells assessed as cell death at 1 uM after 48 hrs by trypan blue exclusion assay relative to control; assay type: functional
Method in brief: (§1)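 Compound added to exponentially growing Jurkat or Jurkat/A4 cells in RPMI-1640 with 10% FCS at 37 °C. Viable cells counted directly by trypan blue exclusion after 48 h. EC50 taken by linear interpolation of survival data. Mean±SD from three independent experiments.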

Jurkat [2] = assay: Cytotoxicity against human Jurkat cells assessed as cell viability after 48 hrs by trypan blue exclusion assay; assay type: functional, cell-based; method in brief: as §1
Paracentrotus lividus [3] = assay: Antimitotic activity against sea urchin embryo free-swimming blastula model assessed as embryo spinning compound treated at 8 to 10 hrs post-fertilization measured after 0.25 to 20 hrs; assay type: functional, Blastula stage
Paracentrotus lividus [4] = assay: Antimitotic activity against sea urchin embryo model assessed as cleavage arrest of fertilized egg compound treated at 8 to 20 mins post-fertilization and 45 to 55 mins prior to first mitotic cycle completion measured 2.5 to 5.5 hrs post-fertilization; assay type: functional
Method in brief: (§2)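 Fertilized eggs are exposed 8–20 min after fertilization to 2-fold decreasing concentrations. Stocks are 10 mM in DMSO, then diluted 10-fold in 95% EtOH; final DMSO is at most 0.05% and EtOH at most 1%. Embryos are kept as a monolayer, up to 2000 embryos/mL, in filtered seawater at room temperature. The value is the threshold concentration giving cleavage alteration, embryo death before hatching or full mitotic arrest. Duplicates were run.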

Paracentrotus lividus [5] = assay: Antimitotic activity against sea urchin embryo model assessed as cleavage alteration of fertilized egg compound treated at 8 to 20 mins post-fertilization and 45 to 55 mins prior to first mitotic cycle completion measured 2.5 to 5.5 hrs post-fertilization; assay type: functional; method in brief: as §2
[6] = Cytotoxicity against human MES-SA/Dx5 cells after 72 hrs by MTS assay; assay type: functional, cell-based; settings: MES-SA/Dx5, 72 h
[7] = Cytotoxicity against human MES-SA cells after 72 hrs by MTS assay; assay type: functional, cell-based
[8] = Cytotoxicity against multidrug-resistant human HL60/TX1000 cells after 72 hrs by MTS assay; assay type: functional, cell-based; settings: HL60/TX1000, 72 h
HL-60 = assay: Cytotoxicity against human HL60 cells after 72 hrs by MTS assay; assay type: functional, cell-based; settings: HL-60, 72 h
[9] = Induction of apoptosis in human Jurkat/A4 cells assessed as PARP-1 cleavage at 300 nM after 48 hrs by FITC-conjugated flow cytometric analysis (reference value: 0.9%); assay type: functional
Jurkat [10] = assay: Induction of apoptosis in human Jurkat cells assessed as PARP-1 cleavage at 30 nM after 48 hrs by FITC-conjugated flow cytometric analysis (reference value: 3.5%); assay type: functional
[11] = Induction of apoptosis in human Jurkat/A4 cells assessed as active caspase 3 expression at 300 nM after 48 hrs by FITC-conjugated flow cytometric analysis (reference value: 1.1%); assay type: functional
[12] = Induction of apoptosis in human Jurkat/A4 cells assessed as active caspase 3 expression at 300 nM after 24 hrs by FITC-conjugated flow cytometric analysis (reference value: 1.1%); assay type: functional
Jurkat [13] = assay: Induction of apoptosis in human Jurkat cells assessed as active caspase 3 expression at 30 nM after 48 hrs by FITC-conjugated flow cytometric analysis (reference value: 3.3%); assay type: functional
Jurkat [14] = assay: Induction of apoptosis in human Jurkat cells assessed as active caspase 3 expression at 30 nM after 24 hrs by FITC-conjugated flow cytometric analysis (reference value: 3.3%); assay type: functional
Jurkat [15] = assay: Induction of apoptosis in human Jurkat cells assessed as active caspase 3 expression at 30 nM by FITC-conjugated flow cytometric analysis; assay type: functional, cell-based; settings: TDE = time-dependent effect
Jurkat/A4 [16] = assay: Induction of apoptosis in human Jurkat/A4 cells assessed as Bcl-2 expression at 300 nM after 24 to 48 hrs Western blotting analysis; assay type: functional, cell-based
Method in brief: (§3)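 Cells in RPMI-1640 with 10% FCS at 37 °C, 5% CO2, were treated for 24 or 48 h, then washed in cold PBS. They were lysed 30 min at 4 °C in 20 mM Tris-HCl pH 7.4, 1% Triton X-100, 150 mM NaCl and protease inhibitors. Equal protein was run on 12% SDS-PAGE and blotted to PVDF, with 5% milk block. Primary MoAb 2 h RT, HRP anti-mouse 60 min, ECL; β-actin loading control.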

Jurkat [17] = assay: Induction of apoptosis in human Jurkat cells assessed as Bcl-2 expression at 30 nM after 24 to 48 hrs Western blotting analysis; assay type: functional, cell-based; method in brief: as §3
Jurkat/A4 [18] = assay: Induction of apoptosis in human Jurkat/A4 cells assessed as reduction of XIAP expression at 300 nM after 24 hrs Western blotting analysis; assay type: functional, cell-based; method in brief: as §3
Jurkat [19] = assay: Induction of apoptosis in human Jurkat cells assessed as reduction of XIAP expression at 30 nM after 24 hrs Western blotting analysis; assay type: functional, cell-based; method in brief: as §3
Jurkat/A4 [20] = assay: Induction of apoptosis in human Jurkat/A4 cells assessed as caspase 2 activation at 300 nM after 24 to 48 hrs by Western blotting analysis; assay type: functional, cell-based; method in brief: as §3
Jurkat/A4 [21] = assay: Induction of apoptosis in human Jurkat/A4 cells assessed as caspase 9 activation at 300 nM after 24 to 48 hrs by Western blotting analysis; assay type: functional, cell-based; method in brief: as §3
Jurkat [22] = assay: Induction of apoptosis in human Jurkat cells assessed as caspase 2 activation at 30 nM after 24 to 48 hrs by Western blotting analysis; assay type: functional, cell-based; method in brief: as §3
Jurkat [23] = assay: Induction of apoptosis in human Jurkat cells assessed as caspase 9 activation at 30 nM after 48 hrs by Western blotting analysis; assay type: functional, cell-based; method in brief: as §3
[24] = Cell cycle arrest in human Jurkat/A4 cells assessed as accumulation at sub-G1 phase at 300 nM after 48 hrs by propidium iodide staining-based flow cytometric analysis (reference value: 17.1%); assay type: functional
Jurkat [25] = assay: Cell cycle arrest in human Jurkat cells assessed as accumulation at sub-G1 phase at 30 nM after 48 hrs by propidium iodide staining-based flow cytometric analysis (reference value: 12.2%); assay type: functional
Jurkat/A4 [26] = assay: Induction of apoptosis in human Jurkat/A4 cells assessed as condensed and fragmented nuclei at 300 nM after 48 hrs by May-Grunwald-Giemsa staining-based microscopic analysis; assay type: functional, cell-based
Method in brief: (§4)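 Jurkat or Jurkat/A4 suspension cultures in RPMI-1640 with 10% FCS at 37 °C, 5% CO2 were treated for 48 h alongside untreated controls. Cells were cytospun, stained May–Grünwald–Giemsa and examined by light microscopy with a 100× objective for nuclear and mitotic abnormalities.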

Jurkat/A4 [27] = assay: Induction of apoptosis in human Jurkat/A4 cells assessed as small cell fragments with unequally segregated chromosomes enclosed by cell membrane at 300 nM after 48 hrs by May-Grunwald-Giemsa staining-based microscopic analysis; assay type: functional; method in brief: as §4
Jurkat/A4 [28] = assay: Induction of apoptosis in human Jurkat/A4 cells assessed as micronuclei formation at 300 nM after 48 hrs by May-Grunwald-Giemsa staining-based microscopic analysis; assay type: functional, cell-based; method in brief: as §4
Jurkat [29] = assay: Induction of apoptosis in human Jurkat cells assessed as condensed and fragmented nuclei at 15 nM after 48 hrs by May-Grunwald-Giemsa staining-based microscopic analysis; assay type: functional, cell-based; method in brief: as §4
Jurkat [30] = assay: Induction of apoptosis in human Jurkat cells assessed as small cell fragments with unequally segregated chromosomes enclosed by cell membrane at 15 nM after 48 hrs by May-Grunwald-Giemsa staining-based microscopic analysis; assay type: functional; method in brief: as §4
Jurkat [31] = assay: Induction of apoptosis in human Jurkat cells assessed as micronuclei formation at 15 nM after 48 hrs by May-Grunwald-Giemsa staining-based microscopic analysis; assay type: functional, cell-based; method in brief: as §4
[32] = Cell cycle arrest in human Jurkat/A4 cells assessed as decrease in accumulation at G0/G1 phase at 300 nM after 24 hrs by propidium iodide staining-based flow cytometric analysis; assay type: functional
[33] = Cell cycle arrest in human Jurkat/A4 cells assessed as increase in accumulation at G2/M phase at 300 nM after 24 hrs by propidium iodide staining-based flow cytometric analysis; assay type: functional
Jurkat [34] = assay: Cell cycle arrest in human Jurkat cells assessed as decrease in accumulation at G0/G1 phase at 30 nM after 24 hrs by propidium iodide staining-based flow cytometric analysis; assay type: functional
Jurkat [35] = assay: Cell cycle arrest in human Jurkat cells assessed as increase in accumulation at G2/M phase at 30 nM after 24 hrs by propidium iodide staining-based flow cytometric analysis; assay type: functional
Jurkat/A4 [36] = assay: Cytotoxicity against human Jurkat/A4 cells assessed as cell death treated for 2 hrs followed by cultivation in drug-free medium for 7 days; assay type: functional, cell-based
Method in brief: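 Jurkat/A4 cells in RPMI-1640 with 10% fetal calf serum are exposed for two hours, then cultured seven days in drug-free medium and scored for delayed cell death.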

SMILES: COc1ccc(-c2cnnn2-c2cc(OC)c(OC)c(OC)c2)cc1
- Activity [1]: <20%
- EC50 (Jurkat [2]): 30 nM
- EC (Paracentrotus lividus [3]): 1 µM
- EC (Paracentrotus lividus [4]): 0.2 µM
- EC (Paracentrotus lividus [5]): 0.02 µM
- IC50 [6]: 20 nM
- IC50 [7]: 20 nM
- IC50 [8]: 20 nM
- IC50 (HL-60): 20 nM
- Activity [9]: 2.5%
- Activity (Jurkat [10]): 61.4%
- Activity [11]: 1.6%
- Activity [12]: 1.8%
- Activity (Jurkat [13]): 32.1%
- Activity (Jurkat [14]): 19.6%
- Activity (Jurkat [15]): tde
- Activity (Jurkat/A4 [16]): inactive
- Activity (Jurkat [17]): inactive
- Activity (Jurkat/A4 [18]): inactive
- Activity (Jurkat [19]): Active
- Activity (Jurkat/A4 [20]): inactive
- Activity (Jurkat/A4 [21]): inactive
- Activity (Jurkat [22]): Active
- Activity (Jurkat [23]): Active
- Activity [24]: 26.2%
- Activity (Jurkat [25]): 43.4%
- Activity (Jurkat/A4 [26]): Active
- Activity (Jurkat/A4 [27]): Active
- Activity (Jurkat/A4 [28]): Active
- Activity (Jurkat [29]): Active
- Activity (Jurkat [30]): Active
- Activity (Jurkat [31]): Active
- Activity [32]: Active
- Activity [33]: Active
- Activity (Jurkat [34]): Active
- Activity (Jurkat [35]): Active
- Activity (Jurkat/A4 [36]): Active
